Measured values reported in ChEMBL document CHEMBL1833957, “P1-substituted symmetry-based human immunodeficiency virus protease inhibitors with potent antiviral activity against drug-resistant viruses” (J Med Chem, 2011).

Test system: Human immunodeficiency virus 1
Assay: Antiviral activity against HIV1 B26 harboring protease L33F, K45I, M46I, I50V, A71V and V82F mutant infected in human MT4 cells assessed as inhibition of virus-induced cell death after 5 days by MTT assay relative to wild type HIV1 pNL4-3
Type: functional
Conditions: not given

SMILES	fold change (FC)
COC(=O)N[C@H](C(=O)N[C@@H](Cc1ccccc1)C[C@H](O)[C@H](Cc1ccc(-c2cccnc2)cc1)NC(=O)[C@@H](NC(=O)OC)C(C)(C)C)C(C)(C)C	3
COC(=O)N[C@H](C(=O)N[C@@H](Cc1ccccc1)C[C@H](O)[C@H](Cc1ccc(-c2ccc(C(C)=O)cc2)cc1)NC(=O)[C@@H](NC(=O)OC)C(C)(C)C)C(C)(C)C	8

Test system: not listed separately
Assay: Oral bioavailability in rat at 5 mg/kg
Type: ADME, organism-based
Conditions: in vivo

SMILES	bioavailability [%]
COC(=O)N[C@H](C(=O)N[C@@H](Cc1ccccc1)C[C@H](O)[C@H](Cc1ccc(-c2cccnc2)cc1)NC(=O)[C@@H](NC(=O)OC)C(C)(C)C)C(C)(C)C	5
COC(=O)N[C@H](C(=O)N[C@@H](Cc1ccccc1)C[C@H](O)[C@H](Cc1ccc(-c2ccc(C(C)=O)cc2)cc1)NC(=O)[C@@H](NC(=O)OC)C(C)(C)C)C(C)(C)C	0

Test system: Human immunodeficiency virus 1
Assay: (§1) Antiviral activity against HIV1 isolate 1 harboring protease L10I, E35D, N37D, M46I, I54V, G57R, L63P, A71V, T74P, I84V, L90M, I93L mutant infected in human MT4 cells assessed as inhibition of virus-induced cell death after 5 days by MTT assay relative to wild type HIV1 pNL4-3
Type: functional
Conditions: not given

SMILES	fold change (FC)
COC(=O)N[C@H](C(=O)N[C@@H](Cc1ccccc1)C[C@H](O)[C@H](Cc1ccc(-c2cccnc2)cc1)NC(=O)[C@@H](NC(=O)OC)C(C)(C)C)C(C)(C)C	29
COC(=O)N[C@H](C(=O)N[C@@H](Cc1ccccc1)C[C@H](O)[C@H](Cc1ccc(-c2ccc(C(C)=O)cc2)cc1)NC(=O)[C@@H](NC(=O)OC)C(C)(C)C)C(C)(C)C	28

Test system: not listed separately
Assay: AUC in rat at 5 mg/kg, po
Type: ADME, organism-based
Parameters: dose 5 mg/kg, route oral
Conditions: plasma
How it was run: (§2)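 Rats given a single 5 mg/kg oral dose with no ritonavir. Plasma Cmax is reported in μg/mL and AUC in μg h/mL.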

SMILES	AUC [ng·h/mL]
COC(=O)N[C@H](C(=O)N[C@@H](Cc1ccccc1)C[C@H](O)[C@H](Cc1ccc(-c2cccnc2)cc1)NC(=O)[C@@H](NC(=O)OC)C(C)(C)C)C(C)(C)C	160

Test system: not listed separately
Assay: Oral bioavailability in rat at 5 mg/kg co-administered with 5 mg/kg of CYP3A4 inhibitor ritonavir relative to iv dose without ritonavir co-administration
Type: ADME, organism-based
Conditions: in vivo
How it was run: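 Rats given 5 mg/kg orally with 5 mg/kg ritonavir. Bioavailability (%) is calculated against an IV dose given without ritonavir.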

SMILES	bioavailability [%]
COC(=O)N[C@H](C(=O)N[C@@H](Cc1ccccc1)C[C@H](O)[C@H](Cc1ccc(-c2cccnc2)cc1)NC(=O)[C@@H](NC(=O)OC)C(C)(C)C)C(C)(C)C	25
COC(=O)N[C@H](C(=O)N[C@@H](Cc1ccccc1)C[C@H](O)[C@H](Cc1ccc(-c2ccc(C(C)=O)cc2)cc1)NC(=O)[C@@H](NC(=O)OC)C(C)(C)C)C(C)(C)C	27

Test system: not listed separately
Assay: Cmax in rat at 5 mg/kg, po
Type: ADME, organism-based
Parameters: dose 5 mg/kg, route oral
Conditions: in vivo
How it was run: as §2

SMILES	Cmax [ng/mL]
COC(=O)N[C@H](C(=O)N[C@@H](Cc1ccccc1)C[C@H](O)[C@H](Cc1ccc(-c2cccnc2)cc1)NC(=O)[C@@H](NC(=O)OC)C(C)(C)C)C(C)(C)C	180

Test system: not listed separately
Assay: AUC in rat at 5 mg/kg, po co-administered with 5 mg/kg of CYP3A4 inhibitor ritonavir
Type: ADME, organism-based
Conditions: plasma
How it was run: (§3)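 Rats given 5 mg/kg orally together with 5 mg/kg ritonavir. Plasma Cmax is reported in μg/mL and AUC in μg h/mL.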

SMILES	AUC [ng·h/mL]
COC(=O)N[C@H](C(=O)N[C@@H](Cc1ccccc1)C[C@H](O)[C@H](Cc1ccc(-c2cccnc2)cc1)NC(=O)[C@@H](NC(=O)OC)C(C)(C)C)C(C)(C)C	740
COC(=O)N[C@H](C(=O)N[C@@H](Cc1ccccc1)C[C@H](O)[C@H](Cc1ccc(-c2ccc(C(C)=O)cc2)cc1)NC(=O)[C@@H](NC(=O)OC)C(C)(C)C)C(C)(C)C	220

Test system: Human immunodeficiency virus 1
Assay: as §1, with “HIV1” for “HIV1 isolate 1”, “I13V, G16A, Q18H, L33F,” for “E35D,”, “G57R, Q61H,I62V,” for “G57R,”, “A71L, I72T, L76V, V77I, V82A, N88G,” for “A71V, T74P, I84V,”
Type: functional
Conditions: not given

SMILES	fold change (FC)
COC(=O)N[C@H](C(=O)N[C@@H](Cc1ccccc1)C[C@H](O)[C@H](Cc1ccc(-c2cccnc2)cc1)NC(=O)[C@@H](NC(=O)OC)C(C)(C)C)C(C)(C)C	17
COC(=O)N[C@H](C(=O)N[C@@H](Cc1ccccc1)C[C@H](O)[C@H](Cc1ccc(-c2ccc(C(C)=O)cc2)cc1)NC(=O)[C@@H](NC(=O)OC)C(C)(C)C)C(C)(C)C	4

Test system: Liver microsomes
Assay: Metabolic stability in human liver microsomes assessed as disappearance of the compound after 20 mins in the presence of 0.4 uM CYP3A4 inhibitor ritonavir
Type: ADME, Microsome
Conditions: not given

SMILES	Stability
COC(=O)N[C@H](C(=O)N[C@@H](Cc1ccccc1)C[C@H](O)[C@H](Cc1ccc(-c2cccnc2)cc1)NC(=O)[C@@H](NC(=O)OC)C(C)(C)C)C(C)(C)C	Stable

Test system: not listed separately
Assay: Cmax in rat at 5 mg/kg, po co-administered with 5 mg/kg of CYP3A4 inhibitor ritonavir
Type: ADME, organism-based
Parameters: dose 5 mg/kg, route oral
Conditions: in vivo
How it was run: as §3

SMILES	Cmax [ng/mL]
COC(=O)N[C@H](C(=O)N[C@@H](Cc1ccccc1)C[C@H](O)[C@H](Cc1ccc(-c2cccnc2)cc1)NC(=O)[C@@H](NC(=O)OC)C(C)(C)C)C(C)(C)C	430
COC(=O)N[C@H](C(=O)N[C@@H](Cc1ccccc1)C[C@H](O)[C@H](Cc1ccc(-c2ccc(C(C)=O)cc2)cc1)NC(=O)[C@@H](NC(=O)OC)C(C)(C)C)C(C)(C)C	50

Test system: Human immunodeficiency virus 1
Assay: Antiviral activity against wild type HIV1 pNL4-3 infected in human MT4 cells assessed as inhibition of virus-induced cell death after 5 days by MTT assay in presence of 50% human serum
Type: functional, organism-based
Conditions: Human immunodeficiency virus 1, pNL4-3, MT4, 120 h

SMILES	EC50 [nM]
COC(=O)N[C@H](C(=O)N[C@@H](Cc1ccccc1)C[C@H](O)[C@H](Cc1ccc(-c2cccnc2)cc1)NC(=O)[C@@H](NC(=O)OC)C(C)(C)C)C(C)(C)C	35
COC(=O)N[C@H](C(=O)N[C@@H](Cc1ccccc1)C[C@H](O)[C@H](Cc1ccc(-c2ccc(C(C)=O)cc2)cc1)NC(=O)[C@@H](NC(=O)OC)C(C)(C)C)C(C)(C)C	3

Test system: Human immunodeficiency virus 1
Assay: Antiviral activity against wild type HIV1 pNL4-3 infected in human MT4 cells assessed as inhibition of virus-induced cell death after 5 days by MTT assay
Type: functional, organism-based
Conditions: Human immunodeficiency virus 1, pNL4-3, MT4, 120 h
How it was run: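 EC50 measured against wild-type virus in MT-4 cells, with no human serum added.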

SMILES	EC50 [nM]
COC(=O)N[C@H](C(=O)N[C@@H](Cc1ccccc1)C[C@H](O)[C@H](Cc1ccc(-c2cccnc2)cc1)NC(=O)[C@@H](NC(=O)OC)C(C)(C)C)C(C)(C)C	11
COC(=O)N[C@H](C(=O)N[C@@H](Cc1ccccc1)C[C@H](O)[C@H](Cc1ccc(-c2ccc(C(C)=O)cc2)cc1)NC(=O)[C@@H](NC(=O)OC)C(C)(C)C)C(C)(C)C	1

Test system: not listed separately
Assay: Metabolic stability in human liver microsomes assessed as disappearance of the compound after 20 mins
Type: ADME, Microsome
Conditions: read-out: Drug metabolism

SMILES	metabolised at 20 min [%]
COC(=O)N[C@H](C(=O)N[C@@H](Cc1ccccc1)C[C@H](O)[C@H](Cc1ccc(-c2cccnc2)cc1)NC(=O)[C@@H](NC(=O)OC)C(C)(C)C)C(C)(C)C	40

Test system: Human immunodeficiency virus 1
Assay: Antiviral activity against HIV1 A17 harboring protease L10F, V32I, M46I, I47V, Q58E and I84V mutant infected in human MT4 cells assessed as inhibition of virus-induced cell death after 5 days by MTT assay relative to wild type HIV1 pNL4-3
Type: functional
Conditions: not given

SMILES	fold change (FC)
COC(=O)N[C@H](C(=O)N[C@@H](Cc1ccccc1)C[C@H](O)[C@H](Cc1ccc(-c2cccnc2)cc1)NC(=O)[C@@H](NC(=O)OC)C(C)(C)C)C(C)(C)C	2
COC(=O)N[C@H](C(=O)N[C@@H](Cc1ccccc1)C[C@H](O)[C@H](Cc1ccc(-c2ccc(C(C)=O)cc2)cc1)NC(=O)[C@@H](NC(=O)OC)C(C)(C)C)C(C)(C)C	9

Test system: Liver microsomes
Assay: Metabolic stability in human liver microsomes assessed as disappearance of the compound after 20 mins in the presence of 0.4 uM CYP3A4 inhibitor ritonavir
Conditions: not given

SMILES	Stability
COC(=O)N[C@H](C(=O)N[C@@H](Cc1ccccc1)C[C@H](O)[C@H](Cc1ccc(-c2cccnc2)cc1)NC(=O)[C@@H](NC(=O)OC)C(C)(C)C)C(C)(C)C	Stable
